Legend:
Assay type in all cases: functional
Fusarium oxysporum [1] = assay: Antifungal activity against Fusarium oxysporum at 1000 ppm after 96 hrs
Method in brief: (§1)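 Poisoned-food assay on potato dextrose agar (200 g potato per litre, boiled and filtered) with compound mixed into sterilized medium at final 100, 500 or 1000 ppm. Plates were centre-inoculated with mycelial discs from 7-day PDA cultures and incubated at 28 ± 1 °C. Colony diameter was measured at two right angles after 96 h. Inhibition = (C − T) × 100/C against compound-free control, mean of three replicates ± SD, two-way ANOVA.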

Helminthosporium [2] = assay: Antifungal activity against Helminthosporium species at 1000 ppm after 96 hrs; method in brief: as §1
Helminthosporium [3] = assay: Antifungal activity against Helminthosporium species at 100 ppm after 96 hrs; method in brief: as §1
Alternaria alternata [4] = assay: Antifungal activity against Alternaria alternata at 500 ppm after 96 hrs; method in brief: as §1
Fusarium oxysporum [5] = assay: Antifungal activity against Fusarium oxysporum at 100 ppm after 96 hrs; method in brief: as §1
Helminthosporium [6] = assay: Antifungal activity against Helminthosporium species at 500 ppm after 96 hrs; method in brief: as §1
Fusarium oxysporum [7] = assay: Antifungal activity against Fusarium oxysporum at 500 ppm after 96 hrs; method in brief: as §1
Alternaria alternata [8] = assay: Antifungal activity against Alternaria alternata at 1000 ppm after 96 hrs; method in brief: as §1
Alternaria alternata [9] = assay: Antifungal activity against Alternaria alternata at 100 ppm after 96 hrs; method in brief: as §1

O=c1c(O)c(-c2cn(-c3ccccc3)nc2-c2ccc([N+](=O)[O-])cc2)oc2ccccc12
inhibition at 1000 ppm (Fusarium oxysporum [1]): 14.2% | inhibition at 1000 ppm (Helminthosporium [2]): 14.4% | inhibition at 100 ppm (Helminthosporium [3]): 1.31% | inhibition at 500 ppm (Alternaria alternata [4]): 16.1% | inhibition at 100 ppm (Fusarium oxysporum [5]): 8.57% | inhibition at 500 ppm (Helminthosporium [6]): 1.31% | inhibition at 500 ppm (Fusarium oxysporum [7]): 11.4% | inhibition at 1000 ppm (Alternaria alternata [8]): 16.1% | inhibition at 100 ppm (Alternaria alternata [9]): 0%

COc1ccc(-c2nn(-c3ccccc3)cc2-c2oc3ccccc3c(=O)c2O)cc1
inhibition at 1000 ppm (Fusarium oxysporum [1]): 64.2% | inhibition at 1000 ppm (Helminthosporium [2]): 77.6% | inhibition at 100 ppm (Helminthosporium [3]): 59.7% | inhibition at 500 ppm (Alternaria alternata [4]): 75.4% | inhibition at 100 ppm (Fusarium oxysporum [5]): 55.5% | inhibition at 500 ppm (Helminthosporium [6]): 59.7% | inhibition at 500 ppm (Fusarium oxysporum [7]): 55.3% | inhibition at 1000 ppm (Alternaria alternata [8]): 77.3% | inhibition at 100 ppm (Alternaria alternata [9]): 73.5%

O=c1c(O)c(-c2cn(-c3ccccc3)nc2-c2ccc(Br)cc2)oc2ccccc12
inhibition at 1000 ppm (Fusarium oxysporum [1]): 41.4% | inhibition at 1000 ppm (Helminthosporium [2]): 39.2% | inhibition at 100 ppm (Helminthosporium [3]): 39% | inhibition at 500 ppm (Alternaria alternata [4]): 29% | inhibition at 100 ppm (Fusarium oxysporum [5]): 34.2% | inhibition at 500 ppm (Helminthosporium [6]): 39.2% | inhibition at 500 ppm (Fusarium oxysporum [7]): 35.7% | inhibition at 1000 ppm (Alternaria alternata [8]): 34.5% | inhibition at 100 ppm (Alternaria alternata [9]): 25.4%

O=c1c(O)c(-c2cn(-c3ccccc3)nc2-c2ccc(Cl)cc2)oc2ccccc12
inhibition at 1000 ppm (Fusarium oxysporum [1]): 0% | inhibition at 1000 ppm (Helminthosporium [2]): 21.4% | inhibition at 100 ppm (Helminthosporium [3]): 0% | inhibition at 500 ppm (Alternaria alternata [4]): 38.2% | inhibition at 100 ppm (Fusarium oxysporum [5]): 0% | inhibition at 500 ppm (Helminthosporium [6]): 1.19% | inhibition at 500 ppm (Fusarium oxysporum [7]): 0% | inhibition at 1000 ppm (Alternaria alternata [8]): 38.2% | inhibition at 100 ppm (Alternaria alternata [9]): 0%

O=c1c(O)c(-c2cn(-c3ccccc3)nc2-c2ccccc2)oc2ccccc12
inhibition at 1000 ppm (Fusarium oxysporum [1]): 51.7% | inhibition at 1000 ppm (Helminthosporium [2]): 71.2% | inhibition at 100 ppm (Helminthosporium [3]): 31% | inhibition at 500 ppm (Alternaria alternata [4]): 41.5% | inhibition at 100 ppm (Fusarium oxysporum [5]): 33.9% | inhibition at 500 ppm (Helminthosporium [6]): 50.5% | inhibition at 500 ppm (Fusarium oxysporum [7]): 39.2% | inhibition at 1000 ppm (Alternaria alternata [8]): 52.8% | inhibition at 100 ppm (Alternaria alternata [9]): 15%

O=c1c(O)c(-c2cn(-c3ccccc3)nc2-c2ccc(F)cc2)oc2ccccc12
inhibition at 1000 ppm (Fusarium oxysporum [1]): 16% | inhibition at 1000 ppm (Helminthosporium [2]): 58.6% | inhibition at 100 ppm (Helminthosporium [3]): 12.3% | inhibition at 500 ppm (Alternaria alternata [4]): 43.3% | inhibition at 100 ppm (Fusarium oxysporum [5]): 8.9% | inhibition at 500 ppm (Helminthosporium [6]): 28.7% | inhibition at 500 ppm (Fusarium oxysporum [7]): 8.9% | inhibition at 1000 ppm (Alternaria alternata [8]): 50.9% | inhibition at 100 ppm (Alternaria alternata [9]): 30.1%

Cc1ccc(-c2nn(-c3ccccc3)cc2-c2oc3ccccc3c(=O)c2O)cc1
inhibition at 1000 ppm (Fusarium oxysporum [1]): 55.7% | inhibition at 1000 ppm (Helminthosporium [2]): 76.1% | inhibition at 100 ppm (Helminthosporium [3]): 73.8% | inhibition at 500 ppm (Alternaria alternata [4]): 61.8% | inhibition at 100 ppm (Fusarium oxysporum [5]): 50% | inhibition at 500 ppm (Helminthosporium [6]): 73.8% | inhibition at 500 ppm (Fusarium oxysporum [7]): 51.4% | inhibition at 1000 ppm (Alternaria alternata [8]): 61.8% | inhibition at 100 ppm (Alternaria alternata [9]): 60%

C[C@@H]1C[C@@H]([C@H](O)CC2CC(=O)NC(=O)C2)C(=O)[C@@H](C)C1 [CYCLOHEXIMIDE]
inhibition at 1000 ppm (Fusarium oxysporum [1]): 50.2% | inhibition at 1000 ppm (Helminthosporium [2]): 50% | inhibition at 100 ppm (Helminthosporium [3]): 38.5% | inhibition at 500 ppm (Alternaria alternata [4]): 45.5% | inhibition at 100 ppm (Fusarium oxysporum [5]): 39.2% | inhibition at 500 ppm (Helminthosporium [6]): 41.5% | inhibition at 500 ppm (Fusarium oxysporum [7]): 43.4% | inhibition at 1000 ppm (Alternaria alternata [8]): 50.6% | inhibition at 100 ppm (Alternaria alternata [9]): 40.2%

Reference: ChEMBL document CHEMBL1149782, “Synthesis and antifungal activity of some new 3-hydroxy-2-(1-phenyl-3-aryl-4-pyrazolyl) chromones” (2008)
